Data reported in ChEMBL document CHEMBL4346701, “Synthesis and biological evaluation of tryptophan-derived rhodanine derivatives as PTP1B inhibitors and anti-bacterial agents” (Eur J Med Chem, 2019).
≈ marks a conversion by molar mass, not a printed value.

Legend:
Homo sapiens [1] = organism: Homo sapiens; assay: Selectivity ratio of IC50 for human recombinant GST-tagged SHP1 to IC50 for human recombinant GST-tagged PTP1B
[2] = target: T1, M-phase inducer phosphatase 2 (Homo sapiens, UniProt P30305); assay: Inhibition of human recombinant GST-tagged CDC25B expressed in Escherichia coli BL21 (DE3) using pNPP as substrate measured for 2 mins by colorimetric analysis
T1 sequence (P30305 whole entry): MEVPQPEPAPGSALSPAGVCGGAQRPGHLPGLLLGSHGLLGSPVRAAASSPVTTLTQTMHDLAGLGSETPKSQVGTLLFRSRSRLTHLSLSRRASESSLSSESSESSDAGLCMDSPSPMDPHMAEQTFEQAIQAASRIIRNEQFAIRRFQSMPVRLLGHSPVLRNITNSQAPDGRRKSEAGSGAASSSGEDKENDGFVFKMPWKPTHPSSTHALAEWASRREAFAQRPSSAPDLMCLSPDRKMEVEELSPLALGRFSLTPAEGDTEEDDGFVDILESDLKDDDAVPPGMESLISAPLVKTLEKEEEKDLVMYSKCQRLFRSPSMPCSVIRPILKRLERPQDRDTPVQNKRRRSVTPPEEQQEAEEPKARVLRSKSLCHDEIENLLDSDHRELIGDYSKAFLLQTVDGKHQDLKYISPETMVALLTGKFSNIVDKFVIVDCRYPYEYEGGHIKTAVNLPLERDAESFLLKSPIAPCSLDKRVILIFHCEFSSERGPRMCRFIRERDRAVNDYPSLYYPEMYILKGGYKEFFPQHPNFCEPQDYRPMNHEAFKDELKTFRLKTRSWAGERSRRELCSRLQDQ
How it was run: (§1)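 pNPP hydrolysis assay. IC50 was derived by regression analysis and given as mean ± SD of three replications.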

Escherichia coli = assay: Antibacterial activity against Escherichia coli 1924 assessed as reduction in bacterial cell growth incubated for 24 hrs by ELISA; assay type: functional; conditions: Escherichia coli, 1924, 24 h
How it was run: (§2)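 MIC determined by serial dilution in 96-well microtiter plates. Strains used were E. coli 1924 and P. aeruginosa 2742 (Gram-negative), S. mutans 3289 (Gram-positive) and the fungus C. albicans 7535. Gatifloxacin, moxifloxacin, norfloxacin and oxacillin served as antibacterial reference agents, and fluconazole as the antifungal reference.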

Staphylococcus aureus [3] = assay: Antibacterial activity against Methicillin-resistant Staphylococcus aureus CCARM 3506 assessed as reduction in bacterial cell growth incubated for 24 hrs by ELISA; assay type: functional; conditions: CCARM 3506, 24 h
How it was run: (§3)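 MICs determined by serial dilution in 96-well microtiter plates. The strain panel included Gram-positive S. aureus strains and multidrug-resistant clinical isolates. Gatifloxacin, moxifloxacin, norfloxacin and oxacillin served as antibacterial positive controls.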

Staphylococcus aureus [4] = assay: Antibacterial activity against Quinolone-resistant Staphylococcus aureus CCARM 3505 assessed as reduction in bacterial cell growth incubated for 24 hrs by ELISA; assay type: functional; conditions: CCARM 3505, 24 h; how it was run: as §3
[5] = target: Tyrosine-protein phosphatase non-receptor type 6 (Homo sapiens, UniProt P29350); assay: Inhibition of human recombinant GST-tagged SHP1 (catalytic domain 244 to 570 residues) expressed in Escherichia coli BL21 (DE3) using pNPP as substrate measured for 2 mins by colorimetric analysis; how it was run: as §1
Sequence of Tyrosine-protein phosphatase non-receptor type 6 (P29350 whole entry, the tested form may be a part): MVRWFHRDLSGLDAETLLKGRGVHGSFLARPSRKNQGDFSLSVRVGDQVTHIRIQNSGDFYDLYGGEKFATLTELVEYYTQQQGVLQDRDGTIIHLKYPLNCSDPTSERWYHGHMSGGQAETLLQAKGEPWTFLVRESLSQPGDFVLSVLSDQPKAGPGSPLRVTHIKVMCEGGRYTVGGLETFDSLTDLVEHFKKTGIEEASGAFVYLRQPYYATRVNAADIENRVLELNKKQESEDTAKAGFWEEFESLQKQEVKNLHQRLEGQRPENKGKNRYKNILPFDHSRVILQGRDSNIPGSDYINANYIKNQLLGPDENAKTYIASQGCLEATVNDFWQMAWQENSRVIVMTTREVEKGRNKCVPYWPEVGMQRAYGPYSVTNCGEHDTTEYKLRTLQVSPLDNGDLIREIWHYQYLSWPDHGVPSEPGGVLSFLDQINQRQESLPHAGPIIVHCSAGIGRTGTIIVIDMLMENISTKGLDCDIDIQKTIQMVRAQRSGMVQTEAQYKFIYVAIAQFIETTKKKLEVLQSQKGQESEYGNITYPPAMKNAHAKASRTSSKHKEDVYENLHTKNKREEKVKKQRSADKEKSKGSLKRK

Staphylococcus aureus [6] = assay: Antibacterial activity against Quinolone-resistant Staphylococcus aureus CCARM 3519 assessed as reduction in bacterial cell growth incubated for 24 hrs by ELISA; assay type: functional; conditions: CCARM 3519, 24 h; how it was run: as §3
Staphylococcus aureus [7] = assay: Antibacterial activity against Methicillin-resistant Staphylococcus aureus CCARM 3167 assessed as reduction in bacterial cell growth incubated for 24 hrs by ELISA; assay type: functional; conditions: CCARM 3167, 24 h; how it was run: as §3
[8] = target: T2, Tyrosine-protein phosphatase non-receptor type 1 (Homo sapiens, UniProt P18031); assay: Inhibition of human recombinant GST-tagged PTP1B expressed in Escherichia coli BL21 (DE3) using pNPP as substrate measured for 2 mins by colorimetric analysis
T2 sequence (P18031 whole entry): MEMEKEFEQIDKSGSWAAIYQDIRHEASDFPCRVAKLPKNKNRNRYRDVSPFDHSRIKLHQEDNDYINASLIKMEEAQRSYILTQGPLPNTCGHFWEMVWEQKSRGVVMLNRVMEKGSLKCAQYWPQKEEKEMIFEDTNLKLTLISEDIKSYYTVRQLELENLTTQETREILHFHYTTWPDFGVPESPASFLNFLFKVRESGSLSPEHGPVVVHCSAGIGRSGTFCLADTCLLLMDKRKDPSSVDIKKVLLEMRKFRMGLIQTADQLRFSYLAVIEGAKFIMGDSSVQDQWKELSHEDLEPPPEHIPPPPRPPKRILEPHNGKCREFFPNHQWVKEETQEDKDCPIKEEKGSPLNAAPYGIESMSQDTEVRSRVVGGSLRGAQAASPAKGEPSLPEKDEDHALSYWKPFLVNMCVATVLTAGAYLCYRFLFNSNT

Streptococcus mutans = assay: Antibacterial activity against Streptococcus mutans KCTC3289 assessed as reduction in bacterial cell growth incubated for 24 hrs by ELISA; assay type: functional; conditions: KCTC3289, 24 h; how it was run: as §2
Staphylococcus aureus [9] = assay: Antibacterial activity against Staphylococcus aureus KCTC503 assessed as reduction in bacterial cell growth incubated for 24 hrs by ELISA; assay type: functional; conditions: KCTC503, 24 h; how it was run: as §3
Candida albicans = assay: Antifungal activity against Candida albicans 7535 assessed as reduction in bacterial cell growth incubated for 24 hrs by ELISA; assay type: functional; conditions: Candida albicans, 7535, 24 h; how it was run: as §2
Homo sapiens [10] = organism: Homo sapiens; assay: Selectivity ratio of IC50 for human recombinant GST-tagged SHP2 to IC50 for human recombinant GST-tagged PTP1B
Homo sapiens [11] = organism: Homo sapiens; assay: Selectivity ratio of IC50 for human recombinant GST-tagged TCPTP to IC50 for human recombinant GST-tagged PTP1B
Staphylococcus aureus [12] = assay: Antibacterial activity against Staphylococcus aureus KCTC209 assessed as reduction in bacterial cell growth incubated for 24 hrs by ELISA; assay type: functional; conditions: KCTC209, 24 h; how it was run: as §3
Pseudomonas aeruginosa = assay: Antibacterial activity against Pseudomonas aeruginosa 2742 assessed as reduction in bacterial cell growth incubated for 24 hrs by ELISA; assay type: functional; conditions: Pseudomonas aeruginosa, 2742, 24 h; how it was run: as §2
Staphylococcus aureus [13] = assay: Antibacterial activity against Staphylococcus aureus RN4220 assessed as reduction in bacterial cell growth incubated for 24 hrs by ELISA; assay type: functional; conditions: RN4220, 24 h; how it was run: as §3

| Structure (SMILES) | Ratio IC50 (Homo sapiens [1]) | IC50 [2] [nM] | MIC (Escherichia coli) [µg/mL] | MIC (Staphylococcus aureus [3]) [µg/mL] | MIC (Staphylococcus aureus [4]) [µg/mL] | IC50 [5] [nM] | MIC (Staphylococcus aureus [6]) [µg/mL] | MIC (Staphylococcus aureus [7]) [µg/mL] | IC50 [8] [nM] | MIC (Streptococcus mutans) [µg/mL] | MIC (Staphylococcus aureus [9]) [µg/mL] | MIC (Candida albicans) [µg/mL] | Ratio IC50 (Homo sapiens [10]) | Ratio IC50 (Homo sapiens [11]) | MIC (Staphylococcus aureus [12]) [µg/mL] | MIC (Pseudomonas aeruginosa) [µg/mL] | MIC (Staphylococcus aureus [13]) [µg/mL] |
| --- | --- | --- | --- | --- | --- | --- | --- | --- | --- | --- | --- | --- | --- | --- | --- | --- | --- |
| Cc1ccc(COc2ccc3cc(/C=C4\SC(=S)N(C(Cc5c[nH]c6ccccc56)C(=O)O)C4=O)ccc3c2)cc1 (stereo unspecified) | 3 to 6 | 830 | 2 (≈ 3.46 µM) | 8 (≈ 13.8 µM) | 2 (≈ 3.46 µM) | 3990 | 2 (≈ 3.46 µM) | 2 (≈ 3.46 µM) | 640 | 2 (≈ 3.46 µM) | 2 (≈ 3.46 µM) | > 64 | 9 to 10 | 2 to 3 | 2 (≈ 3.46 µM) | > 64 | 2 (≈ 3.46 µM) |
| O=C(O)C(Cc1c[nH]c2ccccc12)N1C(=O)/C(=C/c2ccc3cc(OCc4ccc(Br)cc4)ccc3c2)SC1=S (stereo unspecified) | 3 to 6 | 320 | 8 (≈ 12.4 µM) | 4 (≈ 6.22 µM) | 4 (≈ 6.22 µM) | 1110 | 4 (≈ 6.22 µM) | 4 (≈ 6.22 µM) | 360 | 8 (≈ 12.4 µM) | 4 (≈ 6.22 µM) | > 64 | 9 to 10 | 2 to 3 | 2 (≈ 3.11 µM) | > 64 | 2 (≈ 3.11 µM) |
| O=C(O)C(Cc1c[nH]c2ccccc12)N1C(=O)/C(=C/c2ccc3cc(OCc4ccc(Cl)cc4Cl)ccc3c2)SC1=S (stereo unspecified) | 3 to 6 | 490 | 8 (≈ 12.6 µM) | 8 (≈ 12.6 µM) | 4 (≈ 6.31 µM) | 2950 | 8 (≈ 12.6 µM) | 4 (≈ 6.31 µM) | 540 | 4 (≈ 6.31 µM) | 4 (≈ 6.31 µM) | > 64 | 9 to 10 | 2 to 3 | 4 (≈ 6.31 µM) | > 64 | 2 (≈ 3.16 µM) |
